The test system of this test is BV-2. As to the kind of experiment: Anti-inflammatory activity in mouse BV2 cells assessed as reduction in LPS-induced nitric oxide production by Griess assay. In kind it is functional, cell-based. The procedure, abridged:
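NO release from LPS-stimulated BV-2 cells was measured by the Griess reaction, and IC50 values were derived. SMT (2-methyl-2-thiopseudourea, sulfate) served as the positive control. Data come from three experiments. The procedure otherwise follows a previously published method.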

For `CSC(=N)N`, the half-inhibitory concentration (IC50) came to 3.7 µM.
To `CC(=O)O[C@H]1C2=C(C[C@H]3OC(=O)C(C)=C13)[C@@]1(C)[C@H](CC2)C(C)(C)CC[C@@H]1O` belongs over 50 µM.
To `C=C1C[C@@]23CC[C@@H]4C(C)(C)C(=O)CC[C@@]4(C)[C@@H]2C[C@@H]1[C@@H](O)C3=O` belongs over 50 µM.
As for `CCC(C)C(=O)OC[C@]1(C)C(=O)CC[C@@]2(C)[C@@H]3CC[C@@H]4C[C@@]3(CC[C@@H]21)C[C@@]4(O)CO` (stereo partly specified), the figure is 32.6 µM; as for `C/C=C(/C)C(=O)O[C@H]1C(C)=C[C@]23C(=O)[C@@H](C=C(C)[C@@H](O)[C@]12O)[C@H]1[C@@H](C[C@H]3C)[C@@]1(C)COC(=O)/C(C)=C/C`, 28.6 µM; as for `C=C[C@@]1(C)C=C2CC[C@@H]3[C@@](C)(C=O)[C@H](O)CC[C@@]3(C)[C@@H]2C[C@@H]1O`, 32.3 µM.
As for `C=C1C[C@@]23CC[C@@H]4C(C)(C)[C@H](O)CC[C@@]4(C)[C@@H]2C[C@@H]1[C@@H](O)C3=O`, the half-maximal inhibitory concentration (IC50) was over 50 µM.
To `CC1=C2C=C3CC[C@@H]4C(C)(C)CC[C@H](O)[C@@]4(C)[C@@H]3C[C@@H]2OC1=O` belongs 38.4 µM; to `CC1=C2C=C3CC[C@@H]4[C@@](C)(CO)CC[C@H](O)[C@@]4(C)[C@@H]3C[C@H]2OC1=O`, over 50 µM; to `C/C=C(/C)C(=O)O[C@H]1C(C)=C[C@]23C(=O)[C@@H](C=C(C)[C@@H](O)[C@]12O)[C@H]1[C@@H](C[C@H]3C)[C@@]1(C)COC(=O)c1ccccc1`, 14.5 µM.
As for `C[C@H]1C(=O)CC[C@]2(C)[C@@H]1CC[C@@]13CC[C@@H](C[C@H]12)[C@](O)(CO)C3`, the figure is over 50 µM; as for `C/C=C(\C)C(=O)OC[C@]1(C)C(=O)CC[C@@]2(C)[C@@H]3CC[C@@H]4C[C@@]3(CC[C@@H]21)C[C@@]4(O)CO`, 19.3 µM.
As for `CC1=C2[C@@H](O)C3=C(C[C@H]2OC1=O)[C@@]1(C)[C@H](CC3)C(C)(C)CC[C@@H]1O`, the figure is over 50 µM; as for `CO[C@H]1[C@H]2[C@@H]([C@@H](OC(C)=O)[C@@H](C)C(=O)[C@@]34C[C@H](C)[C@H](OC(C)=O)[C@]3(/C=C(\C)[C@H]1O)O4)C2(C)C`, over 50 µM.
As to `CC(=O)O[C@@H]1[C@@H]2[C@H]([C@H](OC(=O)c3ccccc3)[C@H](OC(C)=O)/C(C)=C/[C@@]34O[C@@]3(C[C@H](C)[C@@H]4OC(C)=O)C(=O)[C@@H]1C)C2(C)C`, the 50% inhibitory concentration (IC50) was over 50 µM.
For `C=C1C[C@@]23CC[C@@H]4C(C)(C)[C@@H](O)CC[C@@]4(C)[C@@H]2C[C@@H]1[C@@H](O)C3=O`, the IC50 is over 50 µM.
To `C/C=C(/C)C(=O)O[C@@H]1/C(C)=C/[C@@]23O[C@@]2(C[C@H](C)[C@@H]3O)C(=O)[C@H](C)[C@H](OC(C)=O)[C@@H]2[C@H]([C@@H]1OC)C2(C)C` belongs over 50 µM; to `C=C[C@@]1(C)C=C2CC[C@@H]3[C@@](C)(O)[C@H](O)CC[C@@]3(C)[C@@H]2C[C@@H]1O`, over 50 µM.
On to `CC(=O)OC[C@]1(C)C(=O)CC[C@@]2(C)[C@@H]3C[C@@H]4CC[C@@]3(CC[C@@H]21)C[C@@]4(O)CO`, for which the IC50 is over 50 µM.
As for `CC(=O)O[C@H]1CCC(C)(C)[C@H]2CCC3=CC4=C(C)C(=O)O[C@@H]4C[C@H]3[C@]12C`, the figure is 12 µM; as for `C=C[C@]1(C)C=C2CC[C@H]3[C@](C)(C=O)[C@@H](O)CC[C@]3(C)[C@H]2CC1` [SANDARACOPIMARADIENOLAL], over 50 µM.

The IC50 is the concentration needed to halve the response being measured.

For the origin of these results see ChEMBL document CHEMBL4330169, “Bioactive Diterpenoids from the Stems of Euphorbia royleana” (J Nat Prod, 2019).
